Experimental data reported in publication PMC4324837 (Antiviral research, 2014).
Where a name gives a salt, the structure may show the parent alone. Numbered stars: 1 amine (or outer) side, 2 acyl side, 3 side chain; on linkers, the order of the positions; unused ones are H or OH. Bridge positions count the residues as written; N and C are the ends. Square brackets hold non-standard residues; d marks the D form. Peptide text beside a SMILES is read from it. I, II: the chains in the order shown. Actinocin(9to1) = Cc1c2oc3c(C)ccc(C(=O)[*:1])c3nc-2c(C(=O)[*:2])c(N)c1=O; NMeV = CN[C@H](C(=O)O)C(C)C; Sar = CNCC(=O)O

Tests used:
[1] = tested on: CMV AD169IE2-YFP; experiment: in vitro; assay type: cell-based, Human cytomegalovirus; details: MRC5 cells; for Selective Ratio (CC50/EC50) / selectivity ratio: AD169IE2-YFP; for selectivity ratio: human, Selective Ratio (CC50/EC50)
[2] = tested on: MRC5 cells; experiment: CC50 / cell viability by NucGreen staining, MRC5 cells; assay type: cell-based, Human; details: MRC5 cells, 0-5μM, 19 hours, NucGreen
[3] = tested on: CMV AD169IE2-YFP; experiment: High-content screen, IE2-YFP nuclear fluorescence in infected MRC5 cells; assay type: cell-based, Human cytomegalovirus; details: for activity at 5.6 µM: Human betaherpesvirus 5, MRC5, 16 h, read-out: YFP Intensity (%); for reduction of YFP intensity: primary screen, screening dose (5μM printed elsewhere in the source)
[4] = CC50 / cell viability by NucGreen staining, MRC5 cells; assay type: cell-based, Human; details: human
[5] = tested on: CMV AD169; experiment: Immunoblot of viral early protein US11 in infected MRC5 cells; assay type: cell-based, Human cytomegalovirus; details: MRC5, AD169-WT MOI 3, 20 hpi; for US11 protein level in infected cells: 50 or 500nM of respective compound
How it was run: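 MRC5 cells were pretreated 1 h at 37 °C with test compound or 0.1% DMSO, infected with wild-type AD169 (MOI 3), then washed once with DMEM before analysis.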

[6] = tested on: CMV; experiment: Addition of compound after infection; assay type: cell-based, Human cytomegalovirus; details: added up to 4hpi, data not shown
[7] = tested on: CMV TB40/EFLAG-YFP; experiment: EC50 of convallatoxin, clinical strain reporter virus in ARPE-19 cells; assay type: cell-based, Human cytomegalovirus; details: Human betaherpesvirus 5, ARPE-19
How it was run: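 ARPE-19 cells, 10,000/well in 96-well plates, got DMEM with test compound (0-10 nM) the next day, in sextuplicate. They were then infected with TB40/E FLAG-YFP (US28 replaced by FLAG-YFP; MOI 20). YFP+ cells were counted at 120 hpi on an Acumen eX3 cytometer, with positive meaning above 2 SD of background. % infection was set against DMSO-treated cells; EC50 came from a three-parameter log(inhibitor)-response fit of mean values.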

[8] = Cell viability by NucGreen staining, ARPE-19 cells; assay type: cell-based; details: human
How it was run: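 ARPE-19 cells, 10,000/well in 96-well plates, were exposed next day to test compound in DMEM, in sextuplicate. After 19 h, NucGreen dead-cell stain went into three of six wells per condition for 10 min at RT. Total cells were counted by fixing with 4% paraformaldehyde and adding NucGreen for 10 min. Signal was read on a fluorescent plate reader, and % viability was taken from NucGreen-positive counts of treated versus total cells.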

[9] = tested on: CMV AD169IE2-YFP; experiment: Multi-cycle infection study, YFP+ cells under long-term convallatoxin treatment; assay type: cell-based, Human cytomegalovirus
How it was run: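 MRC5 cells, 10,000/well in 96-well plates, received DMEM with test compound (0, 5, 10 or 50 nM) in sextuplicate. In one plate this was followed immediately by AD169 IE2-YFP infection (MOI 0.5) or medium alone. In the other, cells were infected (MOI 0.5) or mock-infected for 36 h before compound-containing medium was added. IE2-YFP-positive cells were read on a fluorescent plate reader up to 168 hpi.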

[10] = Cell viability under prolonged treatment, uninfected MRC5 fibroblasts, NucGreen; assay type: cell-based, Human; details: human, uninfected MRC5 fibroblasts
How it was run: (§1)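 Uninfected MRC5 fibroblasts, 10,000/well in 96-well plates, were kept in DMEM with test compound (0, 5, 10 or 50 nM) in sextuplicate for up to 168 h. NucGreen dead-cell staining was read on a fluorescent plate reader. Percent viability used the total cell number of DMSO-treated wells as 100%, plotted at 72, 120 and 168 hpi.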

[11] = tested on: MRC5 cells; experiment: as above; assay type: cell-based, Human; details: 5nM, throughout the timecourse (up to 168 hours)
How it was run: as §1

[12] = tested on: CMV AD169IE2-YFP; assay type: cell-based, Human cytomegalovirus; details: MRC5, MOI 0.5, compound present until 24 hpi

COc1cc(C2c3cc4c(cc3C(O)C3COC(=O)C23)OCO4)cc(OC)c1O (stereo not drawn) [4′-demethyl-epipodophyllotoxin]
Selective Ratio (CC50/EC50) [1]: >1.5 | CC50 [2]: > 5 µM

Cc1c2oc3c(C)ccc(C(=O)N[C@@H]4C(=O)N[C@H](C(C)C)C(=O)N5CCC[C@H]5C(=O)N(C)CC(=O)N(C)[C@@H](C(C)C)C(=O)O[C@@H]4C)c3nc-2c(C(=O)N[C@@H]2C(=O)N[C@H](C(C)C)C(=O)N3CCC[C@H]3C(=O)N(C)CC(=O)N(C)[C@@H](C(C)C)C(=O)O[C@@H]2C)c(N)c1=O [Actinomycin D] (I: T[dV]P[Sar][NMeV] / II: T[dV]P[Sar][NMeV]; ester I:1-I:C, II:1-II:C; linker I:N-II:N via Actinocin(9to1))
activity at 5.6 µM [3]: 5.8 ± 0.11%

COc1ccc(C[C@H]2NC[C@H](O)[C@H]2OC(C)=O)cc1 [Anisomycin]
EC50 ([1]; MOI 3, 1 h pretreatment, 0-5μM, 18 hpi): 0.17 µM

CC(=O)O[C@@H]1C[C@@]2(C)[C@H](c3ccoc3)C[C@H]3O[C@]32[C@]2(C)C(=O)C(O)=C3C(C)(C)C(=O)C=C[C@]3(C)[C@@H]12 [Anthothecol]
activity at 5.6 µM [3]: 27.5 ± 0.55% | Selective Ratio (CC50/EC50) [1]: 0.4 | Selective Ratio (CC50/EC50) ([1]; listed as anthothecol): < 30 | CC50 at 19 h [4]: 0.7 µM

COc1cc2c(c(OC)c1OC)-c1ccc(OC)c(=O)cc1[C@@H](NC(C)=O)CC2 [Colchicine]
activity at 5.6 µM [3]: 17.3 ± 0.34% | CC50 at 19 h [4]: > 5 µM | US11 protein level in infected cells [5]: lower levels of US11 | effect on infection when added after infection [6]: reduced infection

C[C@@H]1O[C@@H](O[C@H]2CC[C@]3(C=O)[C@H]4CC[C@]5(C)[C@@H](C6=CC(=O)OC6)CC[C@]5(O)[C@@H]4CC[C@]3(O)C2)[C@H](O)[C@H](O)[C@H]1O [Convallatoxin]
activity at 5.6 µM [3]: 27.8 ± 0.87% | selectivity ratio [1]: > 454 | CC50 at 19 h [4]: > 5 µM | viability at 19 h, 5 µM [4]: 100% | EC50 [7]: 0.0001 µM | viability at 19 h, 10 nM [8]: ~80% | US11 protein level in infected cells [5]: lower levels of US11 | US11 expression ([5]; convallatoxin 5-50nM (all concentrations)): blocked the expression of US11 at all concentrations | fluorescent expression relative to DMSO-treated cells ([9]; 5nM, added at 0hpi, by 100hpi): approximately half | number of YFP+ cells compared to DMSO ([9]; MRC5, MOI 0.5, 5, 10 or 50nM added simultaneously with virus (0hpi)): reduced the number of YFP+ cells in a dose-dependent manner | number of YFP+ cells ([9]; MRC5, MOI 0.5, treatment of infected cells at 36hpi): significant decrease of YFP+ cells | viability at 120 h, 0.01 µM [10]: 79% | viability at 120 h, 0.05 µM [10]: 61% | viability at 168 h, 0.01 µM [10]: 91% | viability at 168 h, 0.05 µM [10]: 82% | effect on cell viability [11]: no detectable effect | YFP fluorescence (% infection vs DMSO) ([12]; followed 9 days, ganciclovir 12μM): significant decrease in fluorescence | decrease in virus titer compared to ganciclovir treatment ([12]; plaque assay of supernatants): ~10 fold

C[C@@H]1C[C@@H]([C@H](O)CC2CC(=O)NC(=O)C2)C(=O)[C@@H](C)C1 [Cycloheximide]
activity at 5.6 µM [3]: 11.2 ± 1.8%

COc1ccc2c(c1OC)C(=O)O[C@@H]2[C@H]1c2c(cc3c(c2OC)OCO3)CCN1C [Noscapine]
activity at 5.6 µM [3]: 106%

COc1cc([C@@H]2c3cc4c(cc3[C@H](O)[C@H]3COC(=O)[C@H]23)OCO4)cc(OC)c1OC [Podofilox]
activity at 5.6 µM [3]: 14.5 ± 0.31% | selectivity ratio [1]: > 192 | CC50 at 19 h ([4]; MRC5 cells): > 5 µM | US11 protein level in infected cells [5]: lower levels of US11

CN(C)C(=S)SSC(=S)N(C)C [Thiram]
activity at 5.6 µM [3]: 14 ± 0.29% | Selective Ratio (CC50/EC50) [1]: <0.4 | Selective Ratio (CC50/EC50) ([1]; listed as thiram): < 30 | CC50 at 19 h ([4]; MRC5 cells): 2.2 µM

CC[C@]1(O)C[C@@H]2CN(CCc3c([nH]c4ccccc34)[C@@](C(=O)OC)(c3cc4c(cc3OC)N(C)[C@H]3[C@@](O)(C(=O)OC)[C@H](OC(C)=O)[C@]5(CC)C=CCN6CC[C@]43[C@@H]65)C2)C1 [Vinblastine sulfate]
activity at 5.6 µM [3]: 24.2 ± 0.48%

CC[C@]1(O)C[C@H]2CN(CCc3c([nH]c4ccccc34)[C@@](C(=O)OC)(c3cc4c(cc3OC)N(C=O)[C@H]3[C@@](O)(C(=O)OC)[C@H](OC(C)=O)[C@]5(CC)C=CCN6CC[C@]43[C@@H]65)C2)C1 [Vincristine sulfate]
activity at 5.6 µM [3]: 26.6 ± 0.53% | Selective Ratio (CC50/EC50) [1]: 3.4 | CC50 at 19 h [4]: 0.04 µM

CC[C@H]1CN2CCc3cc(OC)c(OC)cc3[C@@H]2C[C@@H]1C[C@H]1NCCc2cc(OC)c(OC)cc21 [emetine]
reduction of YFP intensity [3]: 41%

C[C@@H]1O[C@@H](O[C@H]2C[C@@H](O)[C@]3(CO)[C@H]4[C@H](O)C[C@]5(C)[C@@H](C6=CC(=O)OC6)CC[C@]5(O)[C@@H]4CC[C@]3(O)C2)[C@H](O)[C@H](O)[C@H]1O [ouabain]
reduction of YFP intensity [3]: ≤ 70%

CO[C@H]1[C@H](O)[C@H](O[C@H]2CC[C@@]3(C=O)[C@H](CC[C@@H]4[C@@H]3CC[C@]3(C)[C@@H](C5=CC(=O)OC5)CC[C@]43O)C2)O[C@@H](C)[C@@H]1O [peruvoside]
reduction of YFP intensity [3]: ≤ 70%

COc1cc([C@@H]2c3cc4c(c(O)c3C[C@H]3COC(=O)[C@@H]32)OCO4)cc(OC)c1OC [β-peltatin]
activity at 5.6 µM [3]: 20.5 ± 0.41%
